Screening data deposited in PubChem by several laboratories.
SUMO HTRF inh = blocks human SUMOylation mediated by UBC9. P63279. HTRF SUMOylation assay, SAE1/SAE2 + UBC9, in vitro. inhibition, % at 35 µM. hit rate 0.36% among 290,000. AID 2006; in the data active means inhibition above about 50%, passing the limit was not always enough
p97 ATPase inh = inhibitors of human p97 ATPase. inhibition, % at 8 µM. hit rate 0.42% among 220,000. P55072. recombinant p97 ATPase, Kinase-Glo ATP luminescence, 3 h; in the data active means inhibition above about 15%
Diaphorase inh = inhibits diaphorase or chemically oxidizes, flagging diaphorase assay artifacts; diaphorase resazurin-to-resorufin fluorescence, NADH, 16 min; bacterial (C. kluyveri) enzyme, not human; inhibition, % at 20 µM; hit rate 0.69% among 190,000; AID 1217;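 active means primary screen inhibition at 20 µM above a set limit, cut at about 50% in these data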
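System: Bacterial diaphorase enzyme (C. kluyveri) | Incubation: 16-min room-temperature incubation before reading | Benchmarks: No-NADH positive control and DMSO neutral control | Measured by: Resorufin fluorescence 544/590 nm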
G6PDH counter = L. mesenteroides G6PDH inhibition counter-screen; hit rate 0.12% among 200,000; AID 1020; inhibition, % at 5 µM; Purified L. mesenteroides G6PDH, diaphorase/resazurin coupled fluorescence, 45 min; in the data active means inhibition above about 50%
HKDC1 inhibitor = inhibitors of human hexokinase HKDC1 | Q2TB90 | recombinant HKDC1, G6PDH/diaphorase resazurin coupled fluorescence | inhibition, % at 20 µM | hit rate 0.16% among 340,000;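 active means inhibition above about 35% when tested at 20 µM, limit read from the data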
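Test system: Recombinant HKDC1 (HK5) hexokinase enzyme, produced in-house | Input: HKDC1 at 5 µg/mL | Buffer or medium: Tris pH 8.0 buffer with MgCl2, Tween-20, BSA, BME | Schedule: 90 min reaction incubation at room temperature, dark | Technique: Resazurin-to-resorufin fluorescence via G6PDH and diaphorase coupling, 525/613 nm | Controls: DMSO wells with and without enzyme mix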
Hits are given with their value; i = inactive; nt = no result given. Sampled rows, rich in hits. Any-hit rate of the full collection: about 0.95%.

SMILES	SUMO HTRF inh	p97 ATPase inh	Diaphorase inh	G6PDH counter	HKDC1 inhibitor
C=CCOc1ccc(CNc2ccc3[nH]c(=O)[nH]c3c2)cc1OC	i	i	94	i	i
CC1=NN(c2ccc(Br)cc2)C(=O)/C1=C/c1cccs1	i	i	i	i	i
O=C(CSc1n[nH]c(-c2ccncc2)n1)Nc1ccc(Br)cc1	i	nt	nt	nt	i
Cc1ccc(NC(=O)/C(C#N)=C/c2cn(CC(=O)NCc3ccco3)c3ccccc23)cc1C	62.4	i	i	i	i
CCC(CC)CN1CCN=C1N(C)C	i	nt	nt	nt	i
Cc1[nH]c2ccccc2c1C(C[N+](=O)[O-])c1ccco1 (centres undefined)	i	i	51	i	i
CC(C)C(=O)N(c1cc2sc(=O)oc2c2ccccc12)S(=O)(=O)c1cccs1	i	i	61	i	45
Oc1cccc(/C=N/NC(=S)NCCN2CCOCC2)c1O	i	i	66	60	i
O=C(Nc1nnc(-c2ccc(F)cc2)s1)Nc1ccccc1F	i	i	nt	nt	i
CCOc1cccc(CNc2ccc(O)cc2)c1OCc1ccc(Cl)cc1	i	i	i	i	i
Cc1ccc(-c2nnc3ccc(SCC(=O)N4CCc5ccccc54)nn23)cc1	i	i	i	i	i
COc1cc(Nc2nc3c(N)cc(C(F)(F)F)cc3nc2-c2ccccc2)cc(OC)c1OC	nt	nt	nt	nt	i
CC(=O)OCCNc1cc(SCc2ccco2)c2nonc2c1[N+](=O)[O-]	i	i	76.9	i	i
CCOC(=O)c1c(C)n(-c2ccc(C)cc2)c2c(C(C(C)=O)C(=O)O)c(Br)c(O)c(O)c12 (centres undefined)	i	i	72	i	i
O=C(c1ncn(Cc2ccccc2)c1C(=O)N1CCc2ccccc2C1)N1CCc2ccccc2C1	nt	nt	nt	nt	i
CCCOC(=O)C1=C(C)N(C)C(=O)NC1c1cc2c(cc1[N+](=O)[O-])OCO2 (centres undefined)	i	i	i	i	i
COC(=O)c1ccccc1N/C=C1\CCc2c(c(C)nn2-c2ccccn2)C1=O	i	i	73.9	i	i
N=c1c(C(=O)NCc2ccc(F)cc2)cc2c(=O)n3ccccc3nc2n1Cc1ccco1	i	i	51	i	i
O=C(COc1ccccc1/C=C\c1nc(O)c([N+](=O)[O-])c(=O)[nH]1)Nc1ccccc1	i	i	71.6	i	i
CC(=O)OCCCNc1cc(Sc2nc3ccccc3s2)c2nonc2c1[N+](=O)[O-]	91.9	i	62.5	i	i
O=C(CN1C(=O)S/C(=C\c2ccc(-c3cc(C(=O)O)ccc3Cl)o2)C1=O)Nc1ccc2c(c1)OCO2	84	nt	nt	nt	nt
COc1cccc(/C=C/C(=O)OCC(=O)NCC2CCCCC2)c1OC	nt	nt	nt	nt	i
Oc1cccc(Nc2nc(O)c(/C=C3\C=Nc4ccccc43)s2)c1	i	32	nt	nt	i
O=C1C=C(N2CCN(c3ccccn3)CC2)C(=O)c2c(O)ccc(O)c21	nt	nt	nt	nt	i
CCCC(=O)OCCNc1cc(SCCC(=O)OC)c2nonc2c1[N+](=O)[O-]	74.5	i	75.1	i	i
SMILES	SUMO HTRF inh	p97 ATPase inh	Diaphorase inh	G6PDH counter	HKDC1 inhibitor
Cn1c(=O)c(NCCO)c2c3c(cccc31)C(=O)c1ccccc1-2	55.3	i	i	i	i
COc1ccc(C(=O)NC(=S)NNC(=O)CNC(=O)C2CCCCC2)cc1	i	i	59	i	i
O=[N+]([O-])c1c(NCCCO)cc(SCc2ccco2)c2nonc12	89.6	i	65.7	i	i
CC1=CC(=O)c2c(O)ccc(O)c2C1=O	90	i	54	58	nt
Cc1ccc(-c2nnc3ccc(SCC(=O)N4CCCc5ccccc54)nn23)cc1	i	i	50.5	i	i
O=C(c1ccccc1)N1CCN(C2c3cccc4cccc(c34)C2NS(=O)(=O)c2ccccc2)CC1 (centres undefined)	i	i	i	i	i
Cc1ccc2oc(-c3cccc(NC(=O)Cc4cccs4)c3)nc2c1	i	i	i	i	i
CCN(CC(=O)Nc1cc(Cl)ccc1C)C(=O)c1ccc(N2CCCC2=O)cc1	nt	nt	nt	nt	i
CC(C)=C1C(=O)NN(c2ccc(F)c(Cl)c2)C1=O	i	20	i	i	i
COc1ccccc1N1C(=N)S/C(=C\c2ccc(-c3ccccc3C(=O)O)o2)C1=O	i	i	i	i	i
COc1ccc(-n2cc3ccc([N+](=O)[O-])cc3n2)cc1	i	nt	nt	nt	i
S=c1cn[nH]c2ccccc12	nt	nt	nt	nt	i
Cc1cccc(-n2c(=S)[nH]c3c(oc4ccccc43)c2=O)c1	i	i	64	i	i
CC(=NNC(=O)c1ccncc1)c1ccccc1O	nt	nt	nt	nt	i
Oc1c(CN2CCCCC2)cc(Br)c2cccnc12	i	i	57.2	i	i
Oc1ccc(CNc2ccccc2)c2cccnc12	i	i	86	i	i
Oc1ccc(CNc2ccc(F)cc2)c2cccnc12	i	i	77	i	i
NC(=O)CSc1nc2c(sc(=S)n2-c2ccccc2)c(=O)[nH]1	i	nt	nt	nt	i
CC1=C(C(=O)Nc2ccccc2)C(c2ccc(C)o2)n2c(s/c(=C\c3ccco3)c2=O)=N1 (centres undefined)	72	i	i	i	i
Cc1cc(=O)n(-c2ccc(O)cc2)[nH]1	i	21	i	i	i
N#Cc1cccc(N=Cc2c(O)ccc3ccccc23)c1	i	i	i	62.1	i
COc1ccc(CNc2cc(NCCCO)c([N+](=O)[O-])c3nonc23)cc1	96.2	i	60.7	i	i
CC1=C(C(=O)OCc2ccc3c(c2)OCO3)C(c2ccccc2)NC(=O)N1 (centres undefined)	i	i	i	i	i
CCc1ccc(Nc2n[n+](C)c(-c3ccncc3)s2)cc1	i	nt	nt	nt	i
c1ccc2[nH]c3cc4ncnc4cc3nc2c1	i	i	55	i	i
Cc1cc(C)c[n+](CC(=O)c2ccc(NC(=O)c3ccccc3)cc2)c1	i	i	71	i	i
